Assay results from different studies.
Compare with care: the assays were run in different laboratories.
SRC T341M: Proto-oncogene tyrosine-protein kinase Src (SRC, Homo sapiens, UniProt P12931, T341M)
SRC: Proto-oncogene tyrosine-protein kinase Src (SRC, Homo sapiens, UniProt P12931)

Cc1cc(NC(=O)c2cccc3cc(-c4cccc5[nH]nc(N)c45)ccc23)ccc1F  activity vs control (SRC T341M; enzyme activity, inhibitor; 0.1 µM): 90%
O=C1NC(=O)c2cc(Nc3ccc(F)cc3)c(Nc3ccc(F)cc3)cc21  remaining signal (SRC; cell-free assay; 0.5 µM): 101%
Cc1ccc(NC(=O)c2ccc(C)c(C(F)(F)F)c2)cc1C#Cc1nn(C2CCC(O)CC2)c2ncnc(N)c12 (stereo not drawn)  remaining signal (SRC; cell-free assay; 10 µM): 0%
CCC(=O)Nc1ccc2ncnc(Nc3cccc(Br)c3)c2c1  remaining signal (SRC; cell-free assay, inhibitor; 0.5 µM): 93.6%
Cc1ccc(Nc2nccc(N(C)c3ccc4c(C)n(C)nc4c3)n2)cc1S(N)(=O)=O  inhibition (SRC; enzyme activity, inhibitor; 0.3 µM): 42%
FC(F)(F)Oc1cccc(-c2cnc3ccc(-c4ccncc4)nn23)c1  activity vs control (SRC; enzyme activity, inhibitor, radiometric; 5 µM): 45%
CC(C)n1cnc2c(Nc3cccc(Cl)c3)nc(NCCO)nc21  remaining signal (SRC; cell-free assay; 0.5 µM): 68.9%
CS(=O)(=O)Nc1cccc(-c2csc(NC(=O)CSc3nc4nccnc4c(=O)n3CCc3ccccc3)n2)c1  inhibition (SRC; enzyme activity, inhibitor; 10 µM): 10%
CN(C)C1CCN(CC#Cc2nn(C3CCCC3)c3nc(NCc4ccccc4)ncc23)C1 (stereo not drawn)  inhibition (SRC; enzyme activity, inhibitor, FRET; 10 µM): 41%
O=C(NCc1ncc(C(F)(F)F)cc1Cl)c1ccc2c(c1)C1(CCS(=O)(=O)CC1)[C@H](C1CC1)N2S(=O)(=O)c1ccc(F)cc1  remaining binding (SRC; cell-free assay, competition with immobilised ligand; 1 µM): 98%
Cc1ccc(C(=O)NCc2ccsc2)cc1C#Cc1cn(C(C)C)c2ncnc(N)c12  activity vs control (SRC T341M; enzyme activity, inhibitor; 1 µM): 79%
Cc1cc(Nc2nc(-c3ccccc3)nc3ccccc23)n[nH]1  remaining signal (SRC; cell-free assay; 0.5 µM): 24.4%
Cn1nc(C(F)(F)F)cc1-c1cnc(N2CCc3cc(S(=O)(=O)Nc4c(F)cc(Cl)cc4F)cc(N4CCCC4=O)c32)nc1  remaining binding (SRC; cell-free assay, competition with immobilised ligand; 1 µM): 100%
CNC(=O)c1cc2c(Oc3ccc(NC(=O)C4(C(=O)Nc5ccc(F)cc5)CC4)cc3)ccnc2cc1OC  inhibition (SRC; enzyme activity, inhibitor, radiometric; 1 µM): 97%
COc1cc2c(Nc3ccc(Br)cc3F)ncnc2cc1OCC1CCN(C)CC1  remaining signal (SRC; cell-free assay; 0.5 µM): 11%
CO[C@H]1CC[C@H](CNc2ccc(S(=O)(=O)NC(=O)c3ccc(N4CCN(CC5=C(c6ccc(Cl)cc6)CC(C)(C)CC5)CC4)cc3Oc3cnc4[nH]ccc4c3)cc2[N+](=O)[O-])CC1  remaining binding (SRC; cell-free assay, competition with immobilised ligand; 1 µM): 78%
COc1ccc(COc2ccc(Cc3cnc(N)nc3N)cc2OC)cc1  remaining signal (SRC; cell-free assay; 0.5 µM): 97.9%
CNC(=O)c1ccc(Nc2ncc(C(F)(F)F)c(NCc3nccnc3N(C)S(C)(=O)=O)n2)cc1  remaining binding (SRC; cell-free assay, competition with immobilised ligand; 0.1 µM): 79%
CC/C(=N\NC(=O)NCc1cccc(O)c1)c1ccc(O)c(C)c1O  inhibition (SRC; enzyme activity, inhibitor; 0.1 µM): 1.9%
Cc1noc([C@H]2C[C@@H](c3ccc(C(F)(F)F)cc3)CN(C(=O)N3CCS(=O)(=O)C3)C2)n1  remaining binding (SRC; cell-free assay, competition with immobilised ligand; 1 µM): 96%
COc1cc2ncnc(Nc3ccc(Oc4ccccc4)cc3C)c2cc1OC  inhibition (SRC; enzyme activity, inhibitor; 1 µM): 90%
CCC(=O)N[C@@H]1CC[C@H](C(=O)N(C)c2ccc(-c3nc4ccccc4o3)cc2)C1  remaining binding (SRC; cell-free assay, competition with immobilised ligand; 1 µM): 100%
CSc1nc(C)c(-c2ccnc(Nc3ccc(N4CCOCC4)cc3)c2)[nH]1  inhibition (SRC; enzyme activity, inhibitor; 10 µM): 12.5%
C[C@@H]1CN(c2cc(-c3nn(C)c4ccc(OC5(C)CC5)cc34)ncn2)C[C@H](C)O1  remaining binding (SRC; cell-free assay, competition with immobilised ligand; 1 µM): 100%
CNc1cccc2cc(C(=O)Nc3ccc(C(=O)O)cc3)c(=O)[nH]c12  inhibition (SRC; enzyme activity, inhibitor; 10 µM): 5%
CCCCN(CCCC)C(=O)CN1C[C@H](c2cc(OC)c3c(c2)OCO3)[C@@H](C(=O)O)[C@@H]1CC(C)(C)CCC  remaining binding (SRC; cell-free assay, competition with immobilised ligand; 1 µM): 100%
c1ccc(CNc2nc(N3CCOc4ccccc43)nc3c2CCCC3)cc1  inhibition (SRC; target engagement in cells, inhibitor, chemoproteomics; 20 mM): -13.5%
